This note sets out measurements from ChEMBL document CHEMBL1152631, “Design, synthesis, and preliminary studies of the activity of novel derivatives of N-cinnamoyl-L-aspartic acid as inhibitors of aminopeptidase N/CD13” (Bioorg Med Chem, 2009).

One assay deals with T1, Aminopeptidase N (Sus scrofa, UniProt P15145).
T1 sequence (P15145 whole entry): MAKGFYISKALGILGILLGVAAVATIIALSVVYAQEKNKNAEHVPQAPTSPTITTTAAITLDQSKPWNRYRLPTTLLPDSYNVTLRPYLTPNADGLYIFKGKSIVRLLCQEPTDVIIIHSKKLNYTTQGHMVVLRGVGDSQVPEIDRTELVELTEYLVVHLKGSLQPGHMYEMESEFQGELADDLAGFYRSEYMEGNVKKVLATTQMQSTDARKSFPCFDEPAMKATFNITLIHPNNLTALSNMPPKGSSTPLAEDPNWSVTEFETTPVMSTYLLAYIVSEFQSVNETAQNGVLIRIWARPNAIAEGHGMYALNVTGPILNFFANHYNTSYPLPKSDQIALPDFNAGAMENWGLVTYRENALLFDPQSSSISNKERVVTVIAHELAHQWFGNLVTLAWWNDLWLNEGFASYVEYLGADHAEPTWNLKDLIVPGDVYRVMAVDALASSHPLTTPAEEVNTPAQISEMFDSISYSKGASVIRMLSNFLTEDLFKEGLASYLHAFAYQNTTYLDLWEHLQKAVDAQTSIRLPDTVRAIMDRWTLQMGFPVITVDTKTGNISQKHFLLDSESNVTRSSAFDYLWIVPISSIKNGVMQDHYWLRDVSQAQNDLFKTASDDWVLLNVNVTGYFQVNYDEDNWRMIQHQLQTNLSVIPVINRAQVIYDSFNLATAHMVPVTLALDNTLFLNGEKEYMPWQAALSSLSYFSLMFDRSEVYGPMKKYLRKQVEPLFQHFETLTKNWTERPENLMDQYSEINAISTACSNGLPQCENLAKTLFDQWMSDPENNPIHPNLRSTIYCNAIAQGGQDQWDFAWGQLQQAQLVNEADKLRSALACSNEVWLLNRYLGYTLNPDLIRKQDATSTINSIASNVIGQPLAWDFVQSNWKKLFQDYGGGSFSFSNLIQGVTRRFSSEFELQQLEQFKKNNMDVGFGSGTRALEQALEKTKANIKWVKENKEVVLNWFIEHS
The assay can be described thus: Inhibition of porcine kidney microsome APN assessed as L-Leu-p-nitroanilide hydrolysis. Put shortly:
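Porcine kidney microsomal aminopeptidase, 4 mg/ml final, in PBS pH 7.2 at 37 °C. Inhibitor solutions made in assay buffer and adjusted to pH 7.5, preincubated with enzyme 30 min at room temperature.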

For assay [1], the target named is 72 kDa type IV collagenase (Homo sapiens, UniProt P08253). The assay can be described thus: Inhibition of MMP2. The gist of the method: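 Gelatinase A (MMP-2) with synthetic substrate and inhibitor in sodium borate (50 mmol/l, pH 8.5), incubated 30 min at 37 °C. Then 0.03% TNBS added for a further 20 min and absorbance read at 450 nm.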
Chain of 72 kDa type IV collagenase (P08253 whole entry): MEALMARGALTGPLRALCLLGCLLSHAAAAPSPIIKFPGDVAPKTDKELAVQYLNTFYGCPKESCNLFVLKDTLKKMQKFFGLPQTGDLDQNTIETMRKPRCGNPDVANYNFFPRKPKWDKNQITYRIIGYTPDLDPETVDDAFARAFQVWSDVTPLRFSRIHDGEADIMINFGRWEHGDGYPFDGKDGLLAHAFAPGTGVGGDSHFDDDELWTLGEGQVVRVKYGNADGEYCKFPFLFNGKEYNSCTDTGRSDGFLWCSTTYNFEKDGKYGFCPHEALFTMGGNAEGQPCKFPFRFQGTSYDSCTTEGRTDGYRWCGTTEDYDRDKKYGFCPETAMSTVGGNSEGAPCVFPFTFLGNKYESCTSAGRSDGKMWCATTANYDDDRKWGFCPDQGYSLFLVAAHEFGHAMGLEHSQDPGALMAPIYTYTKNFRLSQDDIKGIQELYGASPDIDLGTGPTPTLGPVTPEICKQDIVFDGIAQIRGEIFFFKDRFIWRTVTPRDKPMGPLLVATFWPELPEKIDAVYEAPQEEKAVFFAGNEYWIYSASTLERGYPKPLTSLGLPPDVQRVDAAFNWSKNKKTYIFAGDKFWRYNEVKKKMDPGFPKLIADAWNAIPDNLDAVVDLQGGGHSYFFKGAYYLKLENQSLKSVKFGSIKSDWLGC
The next assay has as its system HL-60. Put plainly: Antiproliferative activity against human HL60 cells after 48 hrs by MTT assay. Conditions: HL-60, 48 h. The format is functional, cell-based. The gist of the method:
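HL-60 cells kept in RPMI1640 with 10% FBS at 37 °C, 5% CO2. Seeded 10,000 cells per well, grown 4 h, then exposed to 1600, 800, 400, 200 or 100 µg/ml for 48 h. Added 0.5% MTT, incubated 4 h, dissolved formazan in DMSO and read OD at 570 nm. Mean and SE of five independent experiments.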

The term IC50 denotes the concentration needed to halve the response being measured. Take `CCCNC(=O)C[C@@H](NC(=O)/C=C/c1ccccc1)C(=O)NO`: the figures for the IC50 (at Aminopeptidase N; in assay [1]) were 36 µM and 131 µM, respectively.
As for `O=C(/C=C/c1ccccc1)N[C@H](CC(=O)Nc1ccc([N+](=O)[O-])cc1)C(=O)NO`, on Aminopeptidase N, the IC50 amounted to 189 µM.
Turning to `O=C(/C=C/c1ccccc1)N[C@H](CC(=O)Nc1cccc(Cl)c1)C(=O)O`, at Aminopeptidase N, the IC50 was determined as 719 µM.
In the case of `O=C(/C=C/c1ccccc1)N[C@H](CC(=O)Nc1cccc2ccccc12)C(=O)NO`, the IC50 on Aminopeptidase N stood at 2050 µM.
On the same count and under the same terms, as for `O=C(/C=C/c1ccccc1)N[C@H](CC(=O)Nc1ccc(Cl)cc1)C(=O)O`, the figure is 349 µM; as for `O=C(/C=C/c1ccccc1)N[C@H](CC(=O)Nc1ccccc1Cl)C(=O)O`, 263 µM.
As for `CC(C)NC(=O)C[C@@H](NC(=O)/C=C/c1ccccc1)C(=O)NO`, the IC50 on Aminopeptidase N stood at 65.9 µM.
With `CCCCCCCCCCCCNC(=O)C[C@@H](NC(=O)/C=C/c1ccccc1)C(=O)NO`, the values for the IC50 (at Aminopeptidase N; in assay [1]) were 438 µM and > 1000 µM, respectively.
Consider `CCCCCCCCNC(=O)C[C@@H](NC(=O)/C=C/c1ccccc1)C(=O)NO`, for which the IC50 on Aminopeptidase N came to 18.5 µM.
On to `O=C(/C=C/c1ccccc1)N[C@H](CC(=O)Nc1ccccc1)C(=O)NO`, for which the IC50 at Aminopeptidase N turned out to be 115 µM.
As to `O=C(/C=C/c1ccccc1)N[C@H](CC(=O)Nc1cccc([N+](=O)[O-])c1)C(=O)NO`, the IC50 is 1440 µM at Aminopeptidase N and > 1000 µM in assay [1].
For `CCCCCCCCCCCCNC(=O)C[C@@H](NC(=O)/C=C/c1ccccc1)C(=O)O`, on Aminopeptidase N, the IC50 came out at 962 µM.
With `O=C(/C=C/c1ccccc1)N[C@H](CC(=O)NCc1ccccc1)C(=O)NO`, the IC50 on Aminopeptidase N worked out at 65.1 µM.
For the molecule `CCCCCNC(=O)C[C@@H](NC(=O)/C=C/c1ccccc1)C(=O)O`, the IC50 at Aminopeptidase N stood at 204 µM.
Consider `CCCCCCNC(=O)C[C@@H](NC(=O)/C=C/c1ccccc1)C(=O)NO`, for which the IC50 at Aminopeptidase N was 18.1 µM; in assay [1] it was 179 µM.
Taken in the same sequence, the figures for `O=C(/C=C/c1ccccc1)N[C@H](CC(=O)Nc1ccccc1Cl)C(=O)NO` were 86.6 µM and > 1000 µM.
For the molecule `O=C(/C=C/c1ccccc1)N[C@H](CC(=O)Nc1cccc(Cl)c1)C(=O)NO`, the values for the IC50 (on Aminopeptidase N; in assay [1]) were 1210 µM and > 1000 µM, respectively.
As to `CC(C)NC(=O)C[C@@H](NC(=O)/C=C/c1ccccc1)C(=O)O`, the IC50 on Aminopeptidase N came out at 2200 µM.
Still for that read-out and setting: next, `CCCCNC(=O)C[C@@H](NC(=O)/C=C/c1ccccc1)C(=O)O`: 190 µM.
For the molecule `O=C(/C=C/c1ccccc1)N[C@H](CC(=O)Nc1ccc(Cl)cc1)C(=O)NO`, the IC50 at Aminopeptidase N turned out to be 192 µM; in assay [1], 197 µM.
Take `O=C(/C=C/c1ccccc1)N[C@H](CC(=O)Nc1cccc([N+](=O)[O-])c1)C(=O)O`: the IC50 at Aminopeptidase N was 1780 µM; in assay [1], > 1000 µM.
Take `O=C(/C=C/c1ccccc1)N[C@H](CC(=O)Nc1ccc([N+](=O)[O-])cc1)C(=O)O`: the IC50 on Aminopeptidase N worked out at 273 µM.
For `CCCCNC(=O)C[C@@H](NC(=O)/C=C/c1ccccc1)C(=O)NO`, the results for the IC50 (on Aminopeptidase N; in assay [1]; in the assay on HL-60) were 11.1 µM, 232 µM and 780 µM, respectively.
Regarding `CCCCCNC(=O)C[C@@H](NC(=O)/C=C/c1ccccc1)C(=O)NO`, the IC50 at Aminopeptidase N was 17.4 µM; in assay [1], 197 µM.
`O=C(/C=C/c1ccccc1)N[C@H](CC(=O)Nc1cccc2ccccc12)C(=O)O`: the IC50 on Aminopeptidase N was 739 µM; in assay [1], > 1000 µM.
As to `O=C(/C=C/c1ccccc1)N[C@H](CC(=O)NCc1ccccc1)C(=O)O`, on Aminopeptidase N, the IC50 was found to be 207 µM.
For `CCCCCCCCNC(=O)C[C@@H](NC(=O)/C=C/c1ccccc1)C(=O)O`, the IC50 is 232 µM on Aminopeptidase N and > 1000 µM in assay [1].
For `O=C(/C=C/c1ccccc1)N[C@H](CC(=O)Nc1ccccc1)C(=O)O`, the IC50 on Aminopeptidase N is 232 µM; in assay [1], > 1000 µM.
As for `CCCNC(=O)C[C@@H](NC(=O)/C=C/c1ccccc1)C(=O)O`, at Aminopeptidase N, the IC50 was determined as 9110 µM.
On to `CC(C)C[C@H](NC(=O)[C@@H](O)[C@H](N)Cc1ccccc1)C(=O)O` [UBENIMEX], for which 920 µM corresponded to half-maximal inhibition in the assay on HL-60 (IC50).
